# Laboratory results published in ChEMBL document CHEMBL3272036, “Reactions of 2-acyloxyisobutyryl halides with nucleosides. Synthesis and biological evaluation of some 3"-acyl and 3',5'-diacyl derivatives of 1-beta-D-arabinofuranosylcytosine” (J Med Chem, 1976).
# pEC50: −log10 of the molar value. Activity calls are given as the source filed them. The rule behind the calls is not given here.
# How the values were obtained:
# L1210 [1] = test: Antitumor activity against mouse L1210 cells allografted in BDF1 mouse assessed as survival at 200 mg/kg, ip administered as single dose measured on day 30 relative to vehicle-treated control; assay type: functional, organism-based; parameters: dose 200 mg/kg
# Procedure, shortened: (§1)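 Leukemic L1210 cells were introduced into mice. Each compound was then given as a single intraperitoneal injection 24 h later. Activity is expressed as % increase in life span (ILS), with the count of 30-day survivors per group. Doses tested were 100, 200, 500 and 1000 mg/kg.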
# HeLa = test: Cytotoxicity against human HeLa cells after 48 hrs by Coulter counter analysis; assay type: functional; conditions: read-out: ED50 (the source's name)
# Vaccinia virus = test: Antiviral activity against Vaccinia virus IHD infected in African green monkey BGM cells assessed as plaque reduction measured on day 5 by disk diffusion assay; assay type: functional; conditions: Orthopoxvirus vaccinia, 120 h, read-out: ED50 (the source's name)
# Herpesviridae sp. = test: Antiviral activity against Herpes Simplex virus HF infected in African green monkey BGM cells assessed as plaque reduction measured on day 5 by disk diffusion assay; assay type: functional; conditions: 120 h, read-out: ED50 (the source's name)
# L1210 [2] = test: Antitumor activity against mouse L1210 cells allografted in BDF1 mouse assessed as increase in life span at 200 mg/kg, ip administered as single dose relative to vehicle-treated control; assay type: functional; conditions: route intraperitoneal
# Procedure, shortened: (§2)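 Single intraperitoneal injection given 24 h after the leukemic cells were introduced, at 100, 200, 500 or 1000 mg/kg. Read-out is % increase in life span (ILS), with the count of 30-day survivors per group recorded (group sizes 7–8 mice).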
# L1210 [3] = test: Antitumor activity against mouse L1210 cells allografted in BDF1 mouse assessed as increase in life span at 100 mg/kg, ip administered as single dose relative to vehicle-treated control; assay type: functional; conditions: route intraperitoneal; procedure, shortened: as §2
# L1210 [4] = test: Antitumor activity against mouse L1210 cells allografted in BDF1 mouse assessed as survival at 100 mg/kg, ip administered as single dose measured on day 30 relative to vehicle-treated control; assay type: functional, organism-based; parameters: dose 100 mg/kg; procedure, shortened: as §1
# L1210 [5] = test: Antitumor activity against mouse L1210 cells allografted in BDF1 mouse assessed as increase in life span at 1000 mg/kg, ip administered as single dose relative to vehicle-treated control; assay type: functional; conditions: route intraperitoneal; procedure, shortened: as §2
# L1210 [6] = test: Antitumor activity against mouse L1210 cells allografted in BDF1 mouse assessed as increase in life span at 500 mg/kg, ip administered as single dose relative to vehicle-treated control; assay type: functional; conditions: route intraperitoneal; procedure, shortened: as §2
Compound,Activity (L1210 [1]),EC50 (HeLa),pEC50 (Vaccinia virus),pEC50 (Herpesviridae sp.),ILS at 200 mg/kg (L1210 [2]),ILS at 100 mg/kg (L1210 [3]),Activity (L1210 [4]),ILS at 1000 mg/kg (L1210 [5]),ILS at 500 mg/kg (L1210 [6])
CCCCCCC/C=C\C(=O)O[C@H]1[C@H](O)[C@H](n2ccc(N)nc2=O)O[C@@H]1CO.Cl,inactive,0.06 µg/mL,6.96,6.64,22%,,,,
C=CCCCCCCCC(=O)OC[C@H]1O[C@@H](n2ccc(N)nc2=O)[C@@H](O)[C@@H]1OC(=O)CCCCCCCC=C.Cl,,0.1 µg/mL,,,,,,,
CCCCCCCC/C=C\CCCCCCCC(=O)O[C@H]1[C@H](O)[C@H](n2ccc(N)nc2=O)O[C@@H]1CO,inactive,0.06 µg/mL,6.14,6.03,67%,,,,
CCCCCC(=O)OC[C@H]1O[C@@H](n2ccc(N)nc2=O)[C@@H](O)[C@@H]1OC(=O)CCCCC,inactive,0.07 µg/mL,6.66,6.05,11%,4%,inactive,,
CCCCCCCCCCCCCCCC(=O)OC[C@H]1O[C@@H](n2ccc(N)nc2=O)[C@@H](O)[C@@H]1OC(=O)CCCCCCCCCCCCCCC,,> 10 µg/mL,4.52,< 4.52,> 255%,,,> 237%,
CCCCCCCCCCCCCCCCCC(=O)OC[C@H]1O[C@@H](n2ccc(N)nc2=O)[C@@H](O)[C@@H]1OC(=O)CCCCCCCCCCCCCCCCC,inactive,10 µg/mL,< 4.52,< 4.52,124%,,,> 328%,
CCCCCCCCCCCC(=O)OC[C@H]1O[C@@H](n2ccc(N)nc2=O)[C@@H](O)[C@@H]1OC(=O)CCCCCCCCCCC,Active,0.5 µg/mL,5.69,5.14,> 285%,,,> 260%,
CCCC(=O)OC[C@H]1O[C@@H](n2ccc(N)nc2=O)[C@@H](O)[C@@H]1OC(=O)CCC,inactive,0.11 µg/mL,5.94,5.28,8%,14%,inactive,,
CC(=O)OC[C@H]1O[C@@H](n2ccc(N)nc2=O)[C@@H](O)[C@@H]1OC(C)=O.Cl,inactive,0.06 µg/mL,5.49,4.80,10%,,,,
Cl.Nc1ccn([C@@H]2O[C@H](COC(=O)Cc3ccccc3)[C@@H](OC(=O)Cc3ccccc3)[C@@H]2O)c(=O)n1,inactive,0.13 µg/mL,5.64,5.89,29%,,,,
Cl.Nc1ccn([C@@H]2O[C@H](CO)[C@@H](OC(=O)Cc3ccccc3)[C@@H]2O)c(=O)n1,inactive,0.11 µg/mL,6.34,5.82,8%,,,,
CCCCCCCCC(=O)OC[C@H]1O[C@@H](n2ccc(N)nc2=O)[C@@H](O)[C@@H]1OC(=O)CCCCCCCC.Cl,inactive,0.08 µg/mL,6.72,6.28,71%,,,,
C=CCCCCCCCCC(=O)O[C@H]1[C@H](O)[C@H](n2ccc(N)nc2=O)O[C@@H]1CO,inactive,0.05 µg/mL,6.96,6.36,49%,,,> 52%,> 191%
CCCCCCCC/C=C/CCCCCCCC(=O)O[C@H]1[C@H](O)[C@H](n2ccc(N)nc2=O)O[C@@H]1CO,,0.05 µg/mL,6.03,5.82,> 258%,> 246%,,,
CCCCCCCCC(=O)O[C@H]1[C@H](O)[C@H](n2ccc(N)nc2=O)O[C@@H]1CO,inactive,0.05 µg/mL,7.00,6.52,59%,,,> 142%,> 189%
CCCCCCCCCCC(=O)O[C@H]1[C@H](O)[C@H](n2ccc(N)nc2=O)O[C@@H]1CO,,0.04 µg/mL,7.00,6.92,> 125%,> 127%,,,> 99%
